Assay results from ChEMBL document CHEMBL1136852, “Isolation and structure elucidation of parnafungins C and D, isoxazolidinone-containing antifungal natural products” (2009).
In brackets after ≈: the same amount, converted by molar mass.

How the values were obtained:
Type in all cases: functional
Candida albicans [1] = assay: Antifungal activity against Candida albicans MY2323
In short: (§1)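 Wild-type C. albicans was tested alongside two heterozygote strains, each carrying a single copy of CLP1 or YSH1, to compare mechanism of action. The read-out was MIC.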

Nakaseomyces glabratus = assay: Antifungal activity against Candida glabrata ATCC 90030
In short: (§2)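 MIC was determined in Sabouraud dextrose medium.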

Candida parapsilosis = assay: Antifungal activity against Candida parapsilosis 22019; conditions: Lodderomyces parapsilosis; in short: as §2
Clavispora lusitaniae = assay: Antifungal activity against Candida lusitaniae ATCC 34449; in short: as §2
Pichia kudriavzevii = assay: Antifungal activity against Candida krusei ATCC 6258; in short: as §2
Candida tropicalis = assay: Antifungal activity against Candida Candida tropicalis ATCC 750; in short: as §2
Candida albicans [2] = assay: Antifungal activity against Candida albicans MY2323 expressing single copy of CLP1 gene; in short: as §1
Candida albicans [3] = assay: Antifungal activity against Candida albicans MY2323 expressing single copy of YSH1 gene; in short: as §1

MIC (Candida albicans [1]) [µg/mL] | MIC (Nakaseomyces glabratus) [µg/mL] | MIC (Candida parapsilosis) [µg/mL] | MIC (Clavispora lusitaniae) [µg/mL] | MIC (Pichia kudriavzevii) [µg/mL] | MIC (Candida tropicalis) [µg/mL] | MIC (Candida albicans [2]) [µg/mL] | MIC (Candida albicans [3]) [µg/mL] | SMILES
2 (≈ 4.3 µM) | > 10 | > 10 | 0.16 (≈ 0.344 µM) | 0.08 (≈ 0.172 µM) | 2.5 (≈ 5.37 µM) | 0.03 (≈ 0.0645 µM) | 0.03 (≈ 0.0645 µM) | COC(=O)[C@]12Oc3cc4c(c(OC)c3C(=O)C1=C(O)CC[C@@H]2O)-c1cccc2c(=O)on(c12)C4 [PARNAFUNGIN A]
0.016 (≈ 0.0334 µM) | 5 (≈ 10.4 µM) | 2.5 (≈ 5.21 µM) | 0.16 (≈ 0.334 µM) | 0.016 (≈ 0.0334 µM) | 0.6 (≈ 1.25 µM) | 0.004 (≈ 0.00834 µM) | 0.004 (≈ 0.00834 µM) | COC(=O)[C@]12Oc3cc4c(c(OC)c3C(=O)C1=C(O)[C@@H]1O[C@@H]1[C@@H]2O)-c1cccc2c(=O)on(c12)C4 [PARNAFUNGIN D]
